From ChEMBL document CHEMBL1131591, “2-Fluoro-4-pyridinylmethyl analogues of linopirdine as orally active acetylcholine release-enhancing agents with good efficacy and duration of action” (J Med Chem, 1998)
One block for each molecule: values may come before it.

Legend:
Rattus norvegicus [1] = species: Rattus norvegicus; test: Compound was tested in vitro for its ability to enhance the K+-stimulated release of [3H]acetylcholine from rat hippocampal slices preloaded with [3H]choline at 10 uM; assay type: functional, Hippocampus
Method in brief: (§1)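 Superfused rat hippocampal slices preloaded with [3H]choline. Release evoked for 4 min at two points (S1, S2) by raising K+ in the medium to 25 mM. Compound added after S1 and kept in the medium through S2. Enhancement taken as the S2/S1 ratio, expressed as percent of control (control = 100%). EC50 taken as the concentration giving 50% of the compound's peak efficacy. At least three determinations per point.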

Rattus norvegicus [2] = species: Rattus norvegicus; test: Compound was tested in vitro for its ability to enhance the K+-stimulated release of [3H]acetylcholine from rat hippocampal slices preloaded with [3H]-Choline.; assay type: functional; details: Hippocampus; method in brief: as §1
Rattus norvegicus [3] = test: Compound was tested in vivo for microdialysis ACh release after peroral administration of 5 mg/kg methocel at the duration of >80 minutes; assay type: functional; details: route oral
Method in brief: (§2)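 Freely moving rats under brain microdialysis. Dialysate injected onto HPLC every 20 min to measure ACh. Compound or vehicle given orally after the fourth 20-min collection, usually 14 collections in total. Vehicle was water or a suspension in […] methocel in water, bead-milled overnight. Peak reported as percent increase over baseline (control = 0). Duration is the number of consecutive minutes at significance.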

Rattus norvegicus [4] = test: Compound was tested in vivo for microdialysis ACh release after peroral administration of 1 mg/kg suspended in methocel at the duration of 120 minutes; assay type: functional; details: route oral; method in brief: as §2
Rattus norvegicus [5] = species: Rattus norvegicus; test: Compound was tested in vitro for its ability to enhance the K+-stimulated release of [3H]acetylcholine from rat hippocampal slices preloaded with [3H]choline at 3 uM; assay type: functional, Hippocampus; method in brief: as §1
Rattus norvegicus [6] = test: Compound was tested in vivo for microdialysis ACh release after peroral administration of 10 mg/kg water at the duration of 100 minutes; assay type: functional; details: route oral; method in brief: as §2
Rattus norvegicus [7] = test: Compound was tested in vivo for microdialysis ACh release after peroral administration of 5 mg/kg suspended in water; assay type: functional; details: route oral; method in brief: as §2
Rattus norvegicus [8] = test: Compound was tested in vivo for microdialysis ACh release after peroral administration of 10 mg/kg methocel; assay type: functional; details: route oral; method in brief: as §2
Rattus norvegicus [9] = test: Compound was tested in vivo for microdialysis ACh release after peroral administration of 0.5 mg/kg suspended in methocel; assay type: functional; details: route oral; method in brief: as §2
Rattus norvegicus [10] = test: Compound was tested in vivo for microdialysis ACh release after peroral administration of 1 mg/kg methocel at the duration of >120 minutes; assay type: functional; details: route oral; method in brief: as §2
Rattus norvegicus [11] = species: Rattus norvegicus; test: Compound was tested in vitro for its ability to enhance the K+-stimulated release of [3H]acetylcholine from rat hippocampal slices preloaded with [3H]-Choline at 1 uM; assay type: functional, Hippocampus; method in brief: as §1
Rattus norvegicus [12] = test: Compound was tested in vivo for microdialysis ACh release after peroral administration of 5 mg/kg methocel at the duration of 100 minutes; assay type: functional; details: route oral; method in brief: as §2
Rattus norvegicus [13] = test: Compound was tested in vivo for microdialysis ACh release after peroral administration of 10 mg/kg water at the duration of >40 minutes; assay type: functional; details: route oral; method in brief: as §2
Rattus norvegicus [14] = test: Compound was tested in vivo for microdialysis ACh release after peroral administration of 20 mg/kg methocel at the duration of 140 minutes; assay type: functional; details: route oral; method in brief: as §2
Rattus norvegicus [15] = test: Compound was tested in vivo for microdialysis ACh release after peroral administration of 5 mg/kg suspended in water at the duration of 20 minutes; assay type: functional; details: route oral; method in brief: as §2
Rattus norvegicus [16] = test: Compound was tested in vivo for microdialysis ACh release after peroral administration of 10 mg/kg suspended in methocel at the duration of 80 minutes; assay type: functional; details: route oral; method in brief: as §2

- EC50 (Rattus norvegicus [2]): 4120 nM
SMILES: c1ccc2c(c1)-c1ncccc1C2(Cc1ccncc1)Cc1ccncc1
- Control (Rattus norvegicus [1]): 725%

- EC50 (Rattus norvegicus [2]): 450 nM
SMILES: O=C1c2ccccc2C(Cc2ccncc2)(Cc2ccncc2)c2ccccc21
- Control (Rattus norvegicus [1]): 600%
- Increase over control (Rattus norvegicus [6]): 127%
- Increase over control (Rattus norvegicus [7]): 18%

- EC50 (Rattus norvegicus [2]): 15200 nM
SMILES: O=C1N(c2ccccc2)c2ccccc2C1(Cc1ccnc(F)c1)Cc1ccnc(F)c1
- Control (Rattus norvegicus [1]): 326%
- Increase over control (Rattus norvegicus [8]): 44%

- EC50 (Rattus norvegicus [2]): 10000 nM
SMILES: O=C1N(c2ccccc2)c2ccccc2C1(Cc1ccncc1)Cc1ccnc(F)c1 (configuration not stated)
- Control (Rattus norvegicus [1]): 433%
- Increase over control (Rattus norvegicus [8]): 27%

- EC50 (Rattus norvegicus [2]): 4500 nM
SMILES: O=C1N(c2ccccc2)c2ccccc2C1(Cc1ccncc1)Cc1ccncc1 [LINOPIRDINE]
- Control (Rattus norvegicus [1]): 337%
- Increase over control (Rattus norvegicus [14]): 117%
- Increase over control (Rattus norvegicus [15]): 50%
- Increase over control (Rattus norvegicus [16]): 65%

More lines, now with the values behind:

SMILES: Fc1cc(CC2(Cc3ccnc(F)c3)c3ccccc3-c3ncccc32)ccn1
- Increase over control (Rattus norvegicus [3]): 201%
- EC50 (Rattus norvegicus [2]): 1600 nM
- Increase over control (Rattus norvegicus [4]): 74%
- Control (Rattus norvegicus [5]): 440%

SMILES: O=C1c2ccccc2C(Cc2ccnc(F)c2)(Cc2ccnc(F)c2)c2ccccc21
- EC50 (Rattus norvegicus [2]): 830 nM
- Control (Rattus norvegicus [5]): 413%
- Increase over control (Rattus norvegicus [9]): 40%
- Increase over control (Rattus norvegicus [10]): 115%

SMILES: O=C1c2ccccc2C(Cc2ccncc2)(Cc2ccnc(F)c2)c2ccccc21
- EC50 (Rattus norvegicus [2]): 410 nM
- Control (Rattus norvegicus [11]): 452%
- Increase over control (Rattus norvegicus [12]): 75%

SMILES: Fc1cc(CC2(Cc3ccncc3)c3ccccc3-c3ncccc32)ccn1 (configuration not stated)
- Control (Rattus norvegicus [1]): 317%
- Increase over control (Rattus norvegicus [13]): 52%
- EC50 (Rattus norvegicus [2]): 1080 nM
- Increase over control (Rattus norvegicus [7]): 47%
